Screens (PubChem)
The full list was thinned out, with hits kept by preference.
HUVEC inhibit = inhibitors of HUVEC proliferation, primary screen, cell-based, 384-well | 86,000 compounds, 1.1% hits | CellTiter-Glo luminescence, 72 h; hits give low values | viability, % at 10 µM (by protocol) | AID 648, 2007;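 active = viability at or below 30%; inactive = viability above 30%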
Lung fibro prol = antiproliferative effect on LL 47 fibroblasts – human, LL 47 cells, CellTiter-Glo luminescence, primary screen; LL 47 human lung fibroblast viability, ATP luminescence; hits give low values; viability, % at 10 µM; 85,000 compounds, 1.1% hits; AID 719, 2007;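 active = viability at or below 50% in the single dose screen; inactive = viability above 50%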;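 also: compound exposure lasted 72 h before the ATP readout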
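Test system: LL 47 human lung fibroblasts / Quantity: 1,150 cells in each well / Medium: IMEM growth medium with 15% fetal bovine serum / Incubation: 72 h compound exposure at 37 °C after overnight plating / Detection: CellTiter-Glo luminescence measuring cellular ATP / Read-out: % viability versus median cells-only luminescence / Benchmarks: cell-only wells, no compound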
H69AR growth 86K = proliferation blockers of H69AR lung cancer cells, primary screen, cell-based, human, 86K library; H69AR lung tumor viability, ATP luminescence, 72 h; hits give low values; viability, % at 10 µM; 85,000 compounds, 6% hits;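 active = viability at or below 40%; inactive = viability above 40%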;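 also: multidrug resistant small cell line overexpressing MRP-1 efflux transporter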
HCT116 PTEN-null = growth suppression of PTEN-null HCT116, primary screen, cell-based, CellTiter-Glo; HCT116 PTEN-null viability, 60 h; hits give low values; viability, % at 10 µM; 140,000 compounds, 1.2% hits; AID 827, 2007;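 active = viability at or below a set limit, 4 SD under the median of all tested compounds, cut at about 3.7% in these data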;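 also: PTEN knockout HCT116 line with beta catenin targeted HCT116 as companion control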
Candida biofilm = clotrimazole potentiators killing Candida biofilms, primary screen, with clotrimazole, Alamar Blue | C. albicans biofilm + clotrimazole | inhibition, % at 6 µM | 85,000 compounds, 0.14% hits | AID 834, 2007;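 active = inhibition above 20%; inactive = inhibition below 20%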;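 also: preformed 24 hr biofilms exposed to compound for 48 hr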
HCT116 bCat-KO = primary screen for growth suppressors in beta-catenin knockout HCT116 cells (colon tumor, human); HCT116 beta-catenin knockout viability, CellTiter-Glo, 60 h; hits give low values; viability, % at 10 µM; 140,000 compounds, 1.5% hits;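 active = viability at or under a set limit, the compound median less 4 SD, cut at about 6% in these data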
Of the large screens only hits and unclear results are named; the others gave an inactive call.

O=C(c1ccc(Br)o1)N1CCN(c2ccc3nnc(-c4ccccc4)n3n2)CC1	none
Cn1c(C(=O)NCCN2CCc3ccccc3C2)cc2c(=O)n(C)c3ccccc3c21	H69AR growth 86K 15.1
Cc1ccc(Nc2nc(N)nc(CN3CCN(Cc4ccc5c(c4)OCO5)CC3)n2)cc1Cl	H69AR growth 86K 14, HCT116 PTEN-null 1.5, HCT116 bCat-KO 0.9
COc1ccc(C2NC(=S)NC(O)(C(F)(F)F)C2C(=O)c2cccs2)cc1 (stereo not given)	none (no result: HUVEC inhibit, Lung fibro prol, H69AR growth 86K, Candida biofilm)
Cc1onc(-c2c(F)cccc2Cl)c1C(=O)Nc1nc2ccccc2[nH]1	H69AR growth 86K 33
CSc1nc2ccccc2cc1/C=C(\C#N)c1ccc(Cl)c(Cl)c1	HCT116 PTEN-null 2.4, HCT116 bCat-KO 1.9 (no result: HUVEC inhibit, Lung fibro prol, H69AR growth 86K, Candida biofilm)
COC(=O)c1c(C)oc(C)c(C(=O)OC)c1=O	none
CCOc1ccc(/C=C/C(=O)c2ccccc2)cc1OC	none (no result: HUVEC inhibit, Lung fibro prol, H69AR growth 86K, Candida biofilm)
CCCc1[nH]c(=O)c(C#N)c2c1CCCC2	none
c1ccc(COc2ccc(OCCCNC3CCCC3)cc2)cc1	H69AR growth 86K 40
CC(C)CNC(=O)c1cccc(NC(=O)c2ccc(NC(=O)c3ccco3)cc2)c1	H69AR growth 86K 28
CC(Cc1cccs1)NC(=O)Nc1ccc(Cl)c(Cl)c1 (stereo not given)	H69AR growth 86K 26
O=c1c2ccccc2nc(-c2cccc(Cl)c2)n1O	H69AR growth 86K 23
O=C(O)c1ccc(CN2C(=O)c3ccccc3S2(=O)=O)cc1	none
Cc1nn(-c2ccccc2)c(C)c1/C=N/NC(=O)CSc1nc2ccccc2c(=O)n1-c1ccc(Br)cc1	HCT116 PTEN-null 1.1, HCT116 bCat-KO 1.1 (no result: HUVEC inhibit, Lung fibro prol, H69AR growth 86K, Candida biofilm)
N#CC(C#N)=c1ccc2c(c1)NC1(CCCCC1)N=2	HUVEC inhibit 28, Lung fibro prol 7.4, H69AR growth 86K 1.1, HCT116 PTEN-null 1.3, HCT116 bCat-KO 1.4
O=C(NCc1ccco1)c1cccn2c(=O)c3cc4ccccc4cc3nc12	H69AR growth 86K 21, HCT116 PTEN-null 1.7, HCT116 bCat-KO 2.6
O=C(COC(=O)/C=C/C(=O)OCC(=O)NC12CC3CC(CC(C3)C1)C2)NC12CC3CC(CC(C3)C1)C2	none (no result: HUVEC inhibit, Lung fibro prol, H69AR growth 86K, Candida biofilm)
COC(=O)c1c(NC(NC(=O)c2ccccc2)(C(F)(F)F)C(F)(F)F)sc2c1CCN(C)C2	none (no result: HUVEC inhibit, Lung fibro prol, H69AR growth 86K, Candida biofilm)
COc1ccccc1OCc1nc2c3c(-c4ccccc4)c(-c4ccccc4)oc3ncn2n1	H69AR growth 86K 25 (no result: HCT116 PTEN-null, HCT116 bCat-KO)
COc1cccc2sc(Nc3nc(-c4cc5ccccc5oc4=O)cs3)nc12	none (no result: HUVEC inhibit, Lung fibro prol, H69AR growth 86K, Candida biofilm)
CCOc1c(Cl)cc(CNCC(C)C)cc1OC	Candida biofilm 59
O=C(NCc1cccnc1)/C(=C\c1ccc(-c2ccc(Br)cc2)o1)S(=O)(=O)c1ccccc1	HCT116 PTEN-null 0.9, HCT116 bCat-KO 1.6 (no result: HUVEC inhibit, Lung fibro prol, H69AR growth 86K, Candida biofilm)
O=C(OC(C(=O)Nc1cccc(C(F)(F)F)c1)c1ccccc1)C1CCCCC1 (stereo not given)	none (no result: HUVEC inhibit, Lung fibro prol, H69AR growth 86K, Candida biofilm)
COc1ccc(C(=O)c2ccc(N3CCN(C(=O)c4ccc(F)cc4)CC3)c(F)c2)cc1Br	H69AR growth 86K 36
COc1ccc(C2CCCN2C(=O)Nc2ccc(Cl)cc2)cc1OC (stereo not given)	none
Cc1ccc2nc(/C(C#N)=C/c3cn[nH]c3-c3ccc(F)cc3)[nH]c2c1	H69AR growth 86K 14, HCT116 PTEN-null 1.2, HCT116 bCat-KO 1.5
Cc1ccnc(NC(=O)c2c(O)c3ccccc3n(C)c2=O)c1	H69AR growth 86K 5.7 (no result: HCT116 PTEN-null, HCT116 bCat-KO)
COc1ccccc1C(=O)O/N=C(\N)c1ccccc1Cl	none (no result: HUVEC inhibit, Lung fibro prol, H69AR growth 86K, Candida biofilm)
CC(C(=O)NCc1ccco1)n1nc(-c2ccccc2)c2cc(Cl)ccc21 (stereo not given)	H69AR growth 86K 35
COc1ccc(Cl)cc1NC(=O)C(C)N1CCN(C/C=C/c2ccccc2)CC1 (stereo not given)	H69AR growth 86K 40
COc1cccc2sc(Nc3nnc(-c4ccccc4Cl)o3)nc12	HUVEC inhibit 2.4, Lung fibro prol 41.4, H69AR growth 86K 26.6
CC(=O)NC1(C(Cl)(Cl)Cl)Oc2ccccc2O1	none (no result: HUVEC inhibit, Lung fibro prol, H69AR growth 86K, Candida biofilm)
CCc1ccc2[nH]c(=O)c(CN(Cc3ccccc3)Cc3nnnn3Cc3ccco3)cc2c1	H69AR growth 86K 21
CC1(C)CC(=O)C2=C(C1)OC(N)=C([N+](=O)[O-])C2c1cccs1 (stereo not given)	none (no result: HUVEC inhibit, Lung fibro prol, H69AR growth 86K, Candida biofilm)
CCOC(=O)N1CCN(c2nc3ccccc3nc2C(C#N)S(=O)(=O)c2ccc(C)cc2)CC1 (stereo not given)	none
CCOC(=O)C(C)Sc1nc2c(cnn2-c2ccc(C)cc2)c(=O)[nH]1 (stereo not given)	H69AR growth 86K 19.5
CCCc1nc(SCC(=O)Nc2cc(C)on2)c2ccccc2n1	H69AR growth 86K 32
CCCN(CCC)CC(O)Cn1cc(/C=C/C(=O)c2cccs2)c2ccccc21 (stereo not given)	HCT116 PTEN-null 1.3, HCT116 bCat-KO 1.2 (no result: HUVEC inhibit, Lung fibro prol, H69AR growth 86K, Candida biofilm)
CNc1ccc(Br)cc(C(=O)/C=C/c2cccc(OC)c2OC)c1=O	H69AR growth 86K 5.3
COc1cccc(C(=O)NC(=S)Nc2ccc(N(C)C)cc2)c1	none (no result: HUVEC inhibit, Lung fibro prol, H69AR growth 86K, Candida biofilm)
CCc1nc2ccccc2c(C(=O)OCC(=O)Nc2cccc(S(=O)(=O)N3CCOCC3)c2)c1C	H69AR growth 86K 22
N#C/C(=C1\C(=O)Nc2c(Cl)cc(Cl)cc21)c1nnc2n1CCCCC2	H69AR growth 86K 36
O=C(Nc1nc2ccccc2[nH]1)c1ccccc1	H69AR growth 86K 32
COc1ccc(CNc2nc(S(=O)(=O)c3ccccc3)c(Cl)s2)cc1OC	none (no result: HUVEC inhibit, Lung fibro prol, H69AR growth 86K, Candida biofilm)
Cc1ccc(-c2c[n+](CC(=O)OCc3ccccc3)c3n2CCC3)cc1	none (no result: HUVEC inhibit, Lung fibro prol, H69AR growth 86K, Candida biofilm)
CCn1c(SCC(=O)N2CCOCC2)nc2oc3c(Cl)cc(Cl)cc3c(=O)c2c1=O	H69AR growth 86K 14.0
COc1ccc(Nc2ccc3nnc(-c4ccc(Br)cc4)n3n2)cc1	none (no result: HUVEC inhibit, Lung fibro prol, H69AR growth 86K, Candida biofilm)
Cc1cc2oc(=O)cc(COC(=O)c3cccc(N(C)C)c3)c2cc1C	none (no result: HCT116 PTEN-null, HCT116 bCat-KO)
Cn1cccc1-c1nc2ccc(NC(=O)c3ccc([N+](=O)[O-])cc3)cc2[nH]1	H69AR growth 86K 33
COC(=O)c1oc2ccc(Br)cc2c1NC(=O)CN1CCN(C)CC1	none (no result: HCT116 PTEN-null, HCT116 bCat-KO)
COc1ccc(-c2nc3c(c(=O)n(C)c(=O)n3C)n2CC2CC(c3ccccc3)=NO2)cc1OC (stereo not given)	H69AR growth 86K 6.3 (no result: HCT116 PTEN-null, HCT116 bCat-KO)
COc1cccc(C(=O)/C=C/c2ccc(OCC#N)c(OC)c2)c1	HCT116 PTEN-null 2.5, HCT116 bCat-KO 3.6 (no result: HUVEC inhibit, Lung fibro prol, H69AR growth 86K, Candida biofilm)
COc1ccc(OC)c(NC(=O)C2CCCN(S(=O)(=O)c3cccc4nsnc34)C2)c1 (stereo not given)	H69AR growth 86K 40
CC(C(=O)Nc1ccc([N+](=O)[O-])cc1)N1CCN(C/C=C/c2ccccc2)CC1 (stereo not given)	none (no result: HUVEC inhibit, Lung fibro prol, H69AR growth 86K, Candida biofilm)
CCNc1ccccc(C(=O)/C=C/c2ccc3c(c2)OCO3)c1=O	none (no result: HUVEC inhibit, Lung fibro prol, H69AR growth 86K, Candida biofilm)
O=C(NC1CCCCC1)C(c1cc2c(cc1[N+](=O)[O-])OCO2)N1CCCCC1 (stereo not given)	none (no result: HUVEC inhibit, Lung fibro prol, H69AR growth 86K, Candida biofilm)
COc1ccc(Br)cc1C(=O)Nc1cccc(-c2nnc(-c3ccco3)o2)c1	H69AR growth 86K 8.6 (no result: HCT116 PTEN-null, HCT116 bCat-KO)
O=C(NCc1ccco1)c1cnc2ccccn2c1=O	none
